The structures appear in SMILES notation. In brackets after ≈: the same amount, converted by molar mass.

Holding throughout (type): functional
Test [1] concerns MCF7R. In words: Cytotoxicity against MCF7R cells at 10 uM. As to conditions: Homo sapiens. The essentials:
(§1)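 Cytotoxicity tested in KB, MCF7 and MCF7R cells with compounds at 10⁻⁵ M.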

The test system of test [2] is MCF7. The experiment in a line: Cytotoxicity against MCF7 cells at 10 uM. As to conditions: Homo sapiens. In short, it runs like this:
as §1

Test [3] concerns KB. In words: Cytotoxicity against KB cells at 10 uM. As to conditions: Homo sapiens. The essentials: as §1
Test [4] concerns Staphylococcus aureus. The experiment in a line: Antibacterial activity against quinolone/macrolide-susceptible Staphylococcus aureus ATCC 25923 assessed as growth. The essentials: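 Single-concentration growth screen: compound added from DMSO solution to a final 100 mg/L in MH medium with 10⁶ CFU/mL bacteria. Incubated at 37 °C with growth read at 650 nm after 1, 2, 8 and 24 h. Ampicillin was the positive control and DMSO the negative control. Scored ++ for no growth, + for growth <10% of the negative control, – otherwise.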

Test [5] has as its system Staphylococcus aureus. The experiment in a line: Effect on ethidium bromide efflux in quinolone/macrolide-resistant Staphylococcus aureus NorA by measuring remaining initial ethidium concentration at 20 mg/L after 10 mins. The essentials:
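S. aureus NorA 1199B grown in LB at 37 °C to A660 0.7–0.8, then loaded with EtBr (10 mg/L) plus CCCP (20 mg/L) for 10 min at 37 °C. Cells spun and resuspended in LB at 37 °C without EtBr, inhibitor added at resuspension. Fluorescence read continuously for 10 min and expressed as percentage of initial fluorescence. At least three experiments.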

Test [6] deals with Staphylococcus aureus. In words: Antibacterial activity against quinolone/macrolide-susceptible Staphylococcus aureus ATCC 25923. In short, it runs like this:
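MIC by twofold serial dilution in Mueller–Hinton broth with 10⁶ CFU/mL inoculum. Read as the lowest concentration with no visible growth after 18 h at 37 °C. Run in triplicate.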

In test [7] the test system is MCF7. In words: Cytotoxicity against MCF7 cells at 0.25 nM. As to conditions: Homo sapiens.
Test [8] relates to KB. The experiment in a line: Cytotoxicity against KB cells at 0.25 nM. As to conditions: Homo sapiens.
The test system of test [9] is MCF7R. In words: Cytotoxicity against MCF7R cells at 0.25 nM. The conditions noted are these: Homo sapiens.
For another test, the system named is Bacillus subtilis. In words: Effect on ethium bromide efflux in Bacillus subtilis at 20 mg/L after 10 mins. The essentials: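 B. subtilis ΔΔ (bmr::cat blt::erm) carried plasmid pBEV, which expresses NorA from a strong promoter. Cells were transferred into PBS pH 7.2 with 0.5% glucose at 37 °C. They were loaded with EtBr (10 mg/L) plus CCCP (20 mg/L) for 10 min at 37 °C, spun down and resuspended in LB without EtBr, adding the inhibitor at that point. Fluorescence was recorded continuously for 10 min and expressed as % of initial. Each experiment was done at least three times.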

Test [10] has as its system Staphylococcus aureus. The experiment in a line: Increase in ciprofloxacine uptake in quinolone/macrolide-resistant Staphylococcus aureus […] at 20 mg/L after 10 mins. The essentials:
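Cells grown in LB to OD660 0.7–0.8, washed twice and concentrated 20-fold in 100 mM phosphate pH 7.2 with 1 mM MgSO4 and 0.4% glucose. Preincubated 5 min at 37 °C, then ciprofloxacin 10 mg/L added. Samples spun through silicone oil, pellets lysed in glycine–HCl pH 3.0 at 100 °C for 10 min. Fluorescence (ex 242/em 487 nm) read against a lysate standard curve, as ng per 10⁹ CFU.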

The test system of test [11] is Staphylococcus aureus. In words: Increase in ciprofloxacine uptake in quinolone/macrolide-susceptible Staphylococcus aureus 1199 at 20 mg/L after 10 mins. The essentials: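 Silicone-oil uptake assay. Cells were grown in LB to OD660 0.7–0.8, washed, and concentrated 20-fold in 100 mM phosphate pH 7.2 with 1 mM MgSO₄ and 0.4% glucose. After 5 min at 37 °C, ciprofloxacin was added at 10 mg/L. Timed samples were spun through silicone oil and the pellets lysed in 0.1 M glycine–HCl pH 3.0 at 100 °C for 10 min. Lysate fluorescence (ex 242/em 487 nm) was read against a standard curve and reported as ng per 10⁹ CFU.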

For the compound `O=Cc1ccsc1-c1ccccc1`, the inhibition at 10 µM with MCF7R [1] was determined as 0%; in the test on MCF7 [2], 16%; in the test on KB [3] it was 33%.
With `COC(=O)C(Cc1c(-c2ccc(C#N)cc2)sc2ccccc12)NC(=O)c1ccccc1` (racemic), the inhibition at 10 µM in the test with MCF7R [1] stood at 32%; in the test on MCF7 [2] it was 12%; in the test on KB [3] it was 35%. In addition, in the test on Staphylococcus aureus [4], the Activity is listed as less than 10%.
As for `COC(=O)[C@H]1[C@H]2C[C@@H]3c4[nH]c5cc(OC)ccc5c4CCN3C[C@H]2C[C@@H](OC(=O)c2cc(OC)c(OC)c(OC)c2)[C@@H]1OC` [RESERPINE], in the test with Staphylococcus aureus [5], the “Remaining ethidium fluorescence (% of initial)” value was 72%.
For the compound `O=Cc1c(-c2ccc(C(F)(F)F)cc2)sc2ccccc12`, the inhibition at 10 µM in the test on MCF7R [1] came out at 59%; with MCF7 [2], 73%; with KB [3], 88%.
For `N#Cc1sc2ccccc2c1-c1cccnc1`, in that order: 22%, 18% and 37%.
Take `N#Cc1ccccc1-c1sc2ccccc2c1OCC(F)(F)F`: the inhibition at 10 µM was determined as 39% in the test with MCF7R [1], 49% with MCF7 [2] and 56% with KB [3].
In the test with Staphylococcus aureus [6], `COc1cc(-c2cccnc2)sc1-c1cccnc1` returned an MIC of 100 µg/mL (≈ 373 µM).
`COc1cc(-c2cccc(C(F)(F)F)c2)sc1-c1cccnc1`: the results for the inhibition at 10 µM in the test on MCF7R [1], with MCF7 [2] and in the test with KB [3] were 0%, 0% and 7%, respectively.
Turning to `N#Cc1ccccc1-c1sc2ccccc2c1C=O`, the inhibition at 10 µM was determined as 33% in the test on MCF7R [1], 38% in the test with MCF7 [2] and 51% in the test on KB [3].
As to `COC(=O)/C(=C/c1c(-c2ccc(C#N)cc2)sc2ccccc12)NC(=O)c1ccccc1`, the inhibition at 10 µM with MCF7 [2] is 0%; in the test on KB [3], 24%.
Consider `N#Cc1c(-c2cccc(Cl)c2)sc2ccccc12`, for which the inhibition at 10 µM in the test with MCF7R [1] was 20%; in the test with MCF7 [2], 36%; in the test on KB [3], 23%.
On to `COc1ccc(-c2sc3ccccc3c2C=O)cc1`, for which the inhibition at 10 µM stood at 80% with MCF7R [1], 62% in the test with MCF7 [2] and 89% with KB [3].
For the compound `CC(=O)O[C@@]12CO[C@@H]1C[C@H](O)[C@@]1(C)C(=O)[C@H](O)C3=C(C)[C@@H](OC(=O)[C@H](O)[C@@H](NC(=O)OC(C)(C)C)c4ccccc4)C[C@@](O)([C@@H](OC(=O)c4ccccc4)[C@H]21)C3(C)C` [DOCETAXEL], the inhibition at 0.00025 µM with MCF7 [7] turned out to be 31%; in the test on KB [8] it was 87%; in the test on MCF7R [9] it was 4%.
Turning to `O=Cc1c(-c2ccccc2)oc2ccccc12`, the inhibition at 10 µM came out at 37% in the test with MCF7R [1], 47% in the test on MCF7 [2] and 67% in the test on KB [3]. Also, the “Remaining ethidium fluorescence (% of initial)” value in the test with Staphylococcus aureus [5] is recorded as 72%.
Regarding `COc1ccsc1-c1ccccc1C#N`, the inhibition at 10 µM was 4% in the test on MCF7R [1], 17% with MCF7 [2] and 11% in the test with KB [3].
In the case of `O=Cc1c(-c2ccccc2)sc2ccccc12`, the figures for the inhibition at 10 µM in the test on MCF7R [1], with MCF7 [2] and in the test on KB [3] were 37%, 51% and 42%, respectively. In addition, in the test with Staphylococcus aureus [5], the “Remaining ethidium fluorescence (% of initial)” value is on record as 72%. Also, the Activity in the test on Bacillus subtilis stood at 5%; with Staphylococcus aureus [10], 0.07 a.u; in the test on Staphylococcus aureus [11], 0.08 a.u.
In the test on Staphylococcus aureus [6], `COc1c(-c2cccnc2)sc2ccccc12` displayed an MIC of 100 µg/mL (≈ 414 µM).
Consider `N#Cc1c(-c2ccc(Cl)cc2)sc2ccccc12`, for which the inhibition at 10 µM in the test on MCF7R [1] amounted to 18%; in the test on MCF7 [2], 27%; in the test on KB [3], 29%.
`N#Cc1ccccc1-c1c(OCC(F)(F)F)sc2ccccc12`: the figures for the inhibition at 10 µM in the test on MCF7R [1], in the test with MCF7 [2] and in the test with KB [3] were 97%, 92% and 100%, respectively.
The like results for `O=Cc1c(-c2ccc(Cl)cc2)sc2ccccc12` were, in that order, 35%, 69% and 67%.
As to `FC(F)(F)COc1c(-c2cccnc2)sc2ccccc12`, in the test on Staphylococcus aureus [6], the MIC was determined as 100 µg/mL (≈ 323 µM).
For the compound `O=Cc1c(-c2cccnc2)sc2ccccc12`, the figures for the inhibition at 10 µM in the test on MCF7R [1], in the test with MCF7 [2] and with KB [3] were 0%, 3% and 18%, respectively. For the same compound, in the test on Staphylococcus aureus [5], the “Remaining ethidium fluorescence (% of initial)” value is listed as 72%.

For the origin of these results see ChEMBL document CHEMBL1148697, “Synthesis and evaluation of new arylbenzo[b]thiophene and diarylthiophene derivatives as inhibitors of the NorA multidrug transporter of Staphylococcus aureus” (2007).
